# A selection: hits, their analogues and other compounds. The true share with any hit is near 1.7%.
# M1 ag parental – M1 agonist counterscreen hit in parental CHO-K1 cells; AID 602248; activation, % at 3 µM; actives 0.48% (n = 360,000); Fluo-8 calcium fluorescence; scaled to maximal ATP response, vehicle zero; in the data active = activation above about 15%;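 also: untransfected CHO-K1 host cells lacking M1 receptor as counterscreen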
# M5 antag – blocks acetylcholine activation of human M5 receptor; actives 0.59% (n = 360,000); P08912; AID 624040; CHO-hM5 cells, Fluo-8 calcium fluorescence, ACh EC80; inhibition, % at 3 µM;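 active = inhibition above a per-plate cutoff, the mean of that plate's test compounds plus 3 SD, cut at about 27% in these data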
# Target sequence (P08912 whole entry, looked up): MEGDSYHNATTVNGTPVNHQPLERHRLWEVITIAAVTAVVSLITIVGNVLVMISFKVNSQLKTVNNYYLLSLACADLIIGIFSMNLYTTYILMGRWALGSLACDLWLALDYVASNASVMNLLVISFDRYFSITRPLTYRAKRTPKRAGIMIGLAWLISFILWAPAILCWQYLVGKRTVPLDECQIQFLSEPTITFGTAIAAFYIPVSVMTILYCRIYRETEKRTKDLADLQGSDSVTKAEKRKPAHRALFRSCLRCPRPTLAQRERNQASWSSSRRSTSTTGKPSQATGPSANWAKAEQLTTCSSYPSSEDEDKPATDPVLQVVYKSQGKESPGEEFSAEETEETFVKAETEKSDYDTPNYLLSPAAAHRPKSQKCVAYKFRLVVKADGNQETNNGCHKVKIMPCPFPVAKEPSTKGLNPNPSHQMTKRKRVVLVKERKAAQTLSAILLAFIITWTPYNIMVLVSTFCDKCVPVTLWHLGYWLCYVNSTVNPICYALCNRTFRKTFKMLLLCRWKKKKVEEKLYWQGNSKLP
# CHO-K1 Ca antag – counter-screen for M1 antagonists: effect in parental CHO-K1 cells | ATP-induced calcium, Fluo-8 fluorescence | inhibition, % at 3 µM | actives 0.6% (n = 360,000);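 active = inhibition above a per-plate cutoff, the plate's mean sample inhibition plus 3 SD, cut at about 24% in these data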
# CHRM5 agonist – agonists of human muscarinic M5 receptor (CHRM5); activation, % at 3 µM; CHO-K1 hM5 cells, Fluo-8 calcium fluorescence; 0% DMSO wells, 100% maximal acetylcholine response; P08912; actives 0.19% (n = 360,000);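 active = activation above the run's mean over test compounds plus 3 SD, cut at about 23% in these data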;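 also: signal is peak over basal fluorescence ratio across the kinetic read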
# CHRM5 PAM – positive allosteric modulators of human muscarinic M5 receptor; P08912; CHO-K1 hM5, Fluo-8 calcium, ACh EC20 PAM; 0% = ACh EC20, 100% = ACh EC100; activation, % at 3 µM; actives 0.3% (n = 360,000);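 active = activation above the run cutoff, the mean activation of all test compounds plus 3 SD, cut at about 18% in these data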
#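 Assay system – human M5 receptor in CHO-K1 cells · Read-out – % activation, ACh-normalized · Technique – Fluo-8 calcium fluorescence · Dosing – single-point, 3 µM nominal · Incubation – Fluo-8 loading 80 min at 37 °C plus 30 min room temperature · Repeats – singlicate, one well per test compound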
# M1 PAM parental – counter-screen for M1 PAMs: effect in parental CHO-K1 cells | actives 0.02% (n = 360,000) | activation, % at 3 µM | AID 602247 | ATP EC20, Fluo-8 calcium fluorescence; 0% at ATP EC20, 100% at ATP max;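 active = activation above the run cutoff, the mean activation of all test compounds plus 3 SD, cut at about 40% in these data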;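 also: peak over basal fluorescence ratio in a 140 s read after ATP addition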
# Numbers stand for hits; i = inactive.
SMILES,M1 ag parental,M5 antag,CHO-K1 Ca antag,CHRM5 agonist,CHRM5 PAM,M1 PAM parental
COCc1nnc(NC(=O)c2ccc(S(=O)(=O)N(CC(C)C)CC(C)C)cc2)o1,i,i,i,i,i,i
CCCCOc1ccc(Br)cc1CSC(=N)N,i,40,34,i,i,i
COc1ccc(CC(=O)Nc2cc(S(=O)(=O)N3CCOCC3)ccc2N2CCCC2)c(OC)c1,i,i,i,i,i,i
O=S(=O)(c1ccccc1)N1CCN(c2ccccc2)CC1,i,i,i,i,i,i
COc1cc(NCCCC(C)N)c2ncccc2c1 (stereo unspecified),i,i,i,i,22.1,i
COc1ccc(OCC(=O)Sc2ccc(C)cc2)cc1,i,i,i,i,i,i
C[n+]1ccccc1/C=C/c1cc(Br)ccc1O,i,33.6,i,i,i,i
CCc1ccc(CNC(=O)c2ccc3c(c2)NC(=O)C(N2CCOCC2)S3)cc1 (stereo unspecified),i,i,i,i,i,i
CCN(CC)CCSc1nc2ccccc2n1Cc1ccccc1,i,40,i,i,i,i
O=Cc1c[nH]c2ccc(NC(=O)OCc3ccccc3)cc12,i,i,29,i,i,i
COc1ccc(Cl)cc1Cn1c(C)c(C(=O)NCc2ccc3c(c2)OCCO3)sc1=O,i,i,i,i,i,i
CN(CC(=O)Nc1ccc(Cl)c(Cl)c1)C(=O)/C=C/c1ccc(F)cc1,i,i,26,i,i,i
Cc1cccc(-n2cc(-c3ccccc3)c3c(=O)[nH]cnc32)c1,i,i,i,i,i,i
COc1cccc(N/C(N)=N/c2nc(C(F)(F)F)cc(C(F)(F)F)n2)c1,i,i,i,i,i,i
O=C(NC1CCCC1)C(c1ccccc1F)N(C(=O)Cc1cccs1)c1ccc2c(c1)OCCO2 (stereo unspecified),24,i,i,i,i,i
O=S1(=O)CCS(=O)(=O)C1c1ccccc1,i,i,i,i,20.2,i
Cc1cccc2cc3c(N)c(C(=O)Nc4ccc(N5CCOCC5)cc4)sc3nc12,i,i,i,i,i,i
O=C1CC(c2ccsc2)Sc2ccccc2N1 (stereo unspecified),20,i,i,i,i,i
CNCC/C=C1/c2ccccc2CSc2ccccc21,i,80.8,i,i,i,i
COc1ccccc1CNc1ccc([N+](=O)[O-])cc1C,i,33,i,i,i,i
O=C(NCc1ccccn1)c1ccc(OC2CCN(Cc3ccccc3)CC2)cc1,i,i,i,i,i,i
Cc1csc2ncnc(NNC(=O)c3ccc(Cl)cc3)c12,18.8,i,i,i,i,i
O=C(O)c1cnn(-c2ccccc2)c1-c1ccccc1,i,i,i,i,19.2,i
O=C(Oc1cccc(-n2cnnn2)c1)c1ccccc1,i,i,i,i,i,i
O=C(NC(c1ccc(-c2ccccc2)cc1)c1cnccn1)C1CCN(Cc2cccs2)CC1 (stereo unspecified),i,i,24,i,i,i
SMILES,M1 ag parental,M5 antag,CHO-K1 Ca antag,CHRM5 agonist,CHRM5 PAM,M1 PAM parental
Cc1ccc2[nH]c(C(=O)N3CCOCC3)cc2c1,i,i,25,i,i,i
Cc1nc(SCC(=O)NC2CCS(=O)(=O)C2)c2c3c(sc2n1)CCC3 (stereo unspecified),i,i,i,i,i,i
CCOC(=O)Nc1ccc2c(c1)N(C(=O)CN1CCN(C)CC1)c1ccccc1S2,i,i,i,i,i,i
O=C1C(=O)N(CCCc2ccccc2)c2ccccc21,i,i,i,26,i,i
Cc1cccc(NC(=O)/C(C#N)=C\c2cn(CC(=O)O)c3ccccc23)c1,i,28,i,i,i,i
Cc1c(O)cc2c(c1O)C(=O)CC(c1ccccc1)O2 (stereo unspecified),25.8,83.9,85.0,46.6,i,i
O=C(OCCN1C(=O)c2ccccc2C1=O)c1ccccc1,i,i,i,i,i,i
COc1ccc(/C=C/c2cc(C(=O)O)c3ccccc3n2)cc1,21,i,i,i,i,i
O=C(O)CCC(=O)NNC(=O)COc1cccc(Cl)c1,i,i,i,i,21.0,i
COc1ccc(C(=O)OCC(=O)NCCN2C(=O)CSC2=O)cc1[N+](=O)[O-],i,i,i,i,i,i
CCOc1c(OC(C)=O)ccc(/C=C/c2ccc3cccc(OC(C)=O)c3n2)c1[N+](=O)[O-],i,i,i,i,i,i
CNc1oc(-c2ccc(Cl)cc2)nc1P(=O)(c1ccccc1)c1ccccc1,i,i,i,i,i,49
c1ccc(Cc2noc(CN3CCCN(C4Cc5ccccc5C4)CC3)n2)cc1,i,31.5,i,i,i,i
COCCNC(=O)CCc1c(C)nc2c(-c3ccc(F)cc3)c(C)nn2c1C,i,i,i,i,i,i
COc1ccc(C(=O)N2CCN(c3ncccn3)CC2)cc1[N+](=O)[O-],i,i,i,i,i,i
N#Cc1ccc(NC(=O)CN2C(=O)NC3(CCCC3)C2=O)cc1,i,i,i,i,i,i
CCc1ccccc1OC[C@@H](O)CN[C@H]1CCCc2ccccc21,i,i,25,i,i,i
CCOC(=O)CC[C@H](NC(=O)Cn1cnc2c(NCc3ccccc3)ncnc21)C(=O)OCC,i,i,i,i,i,i
NC(=O)c1ccc(N2CCN(S(=O)(=O)c3ccccc3)CC2)c([N+](=O)[O-])c1,i,29,i,i,i,i
COc1cc(OC)cc(C(=O)N2CCC(n3c(C)nc4cc(F)ccc43)CC2)c1,i,i,i,i,34,i
CCN(CCCNC(=O)C1CCCN(S(=O)(=O)CC)C1)c1cccc(C)c1 (stereo unspecified),i,i,i,i,i,i
Cc1cc(CNC(=O)CC2C(=O)NCCN2Cc2ccccc2C(F)(F)F)nn1C (stereo unspecified),i,i,i,i,i,i
CC(=O)c1c(C)[nH]c(C(=O)CN2C(=O)NC(C)(c3ccc(C)cc3)C2=O)c1C (stereo unspecified),i,i,i,46.4,i,i
O=C(Nc1cc(Cl)ccc1N1CCOCC1)c1cccnc1Cl,i,i,i,i,i,i
C=CCn1c(SCCOc2ccc(OC)cc2)nnc1C(CO)NC(=O)c1ccc(OC)cc1 (stereo unspecified),i,i,24.8,i,i,i
Cc1cccc(NNC(=S)Nc2ccccc2)c1,i,i,25,i,i,i
CC(CN(C)C)CN1c2ccccc2Sc2ccccc21 (stereo unspecified),i,97.9,i,i,i,i
CCCC(C)C(=O)Nc1ncc(S(=O)(=O)c2ccc([N+](=O)[O-])cc2)s1 (stereo unspecified),36,i,i,49,i,i
Cn1c(=O)n(C)c2cc([N+](=O)[O-])c(N3CCN(S(=O)(=O)c4ccc5ccccc5c4)CC3)cc21,i,i,i,i,i,i

# Compound activity from PubChem BioAssay.
